Results from PubChem BioAssay.
Calls of active or inactive are those of the source.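 The calls were made as follows, unless noted: active = viability at or under a set limit in both replicates, limit being median viability minus 3 SD (cut at about 48% in these data, passing the limit was not always enough); inconclusive = at or under the limit in just one replicate; inactive = at or above the limit in both replicates.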

Key:
[1] = reducers of endogenous Her2 protein level, primary screen, SKBR3 breast tumor cells, AlphaScreen, ATP viability (AID 461;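 active = Her2 level under about 52% in both replicate screens, with viability over 70% of control, limit read from the data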;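 as to Her2 level: lower value means less Her2 protein in the cells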;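 as to viability: percent of carrier control wells set as 100% viability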); details: 18-24 h, measured here: SKBR3 viability, ATP luminescence, at 10 µM
[2] = target: Receptor tyrosine-protein kinase erbB-2 (Homo sapiens) (UniProt P04626); test: as above; details: 18-24 h, at 10 µM, stronger effect = lower value
Chain of Receptor tyrosine-protein kinase erbB-2 (Homo sapiens) (P04626 whole entry, looked up): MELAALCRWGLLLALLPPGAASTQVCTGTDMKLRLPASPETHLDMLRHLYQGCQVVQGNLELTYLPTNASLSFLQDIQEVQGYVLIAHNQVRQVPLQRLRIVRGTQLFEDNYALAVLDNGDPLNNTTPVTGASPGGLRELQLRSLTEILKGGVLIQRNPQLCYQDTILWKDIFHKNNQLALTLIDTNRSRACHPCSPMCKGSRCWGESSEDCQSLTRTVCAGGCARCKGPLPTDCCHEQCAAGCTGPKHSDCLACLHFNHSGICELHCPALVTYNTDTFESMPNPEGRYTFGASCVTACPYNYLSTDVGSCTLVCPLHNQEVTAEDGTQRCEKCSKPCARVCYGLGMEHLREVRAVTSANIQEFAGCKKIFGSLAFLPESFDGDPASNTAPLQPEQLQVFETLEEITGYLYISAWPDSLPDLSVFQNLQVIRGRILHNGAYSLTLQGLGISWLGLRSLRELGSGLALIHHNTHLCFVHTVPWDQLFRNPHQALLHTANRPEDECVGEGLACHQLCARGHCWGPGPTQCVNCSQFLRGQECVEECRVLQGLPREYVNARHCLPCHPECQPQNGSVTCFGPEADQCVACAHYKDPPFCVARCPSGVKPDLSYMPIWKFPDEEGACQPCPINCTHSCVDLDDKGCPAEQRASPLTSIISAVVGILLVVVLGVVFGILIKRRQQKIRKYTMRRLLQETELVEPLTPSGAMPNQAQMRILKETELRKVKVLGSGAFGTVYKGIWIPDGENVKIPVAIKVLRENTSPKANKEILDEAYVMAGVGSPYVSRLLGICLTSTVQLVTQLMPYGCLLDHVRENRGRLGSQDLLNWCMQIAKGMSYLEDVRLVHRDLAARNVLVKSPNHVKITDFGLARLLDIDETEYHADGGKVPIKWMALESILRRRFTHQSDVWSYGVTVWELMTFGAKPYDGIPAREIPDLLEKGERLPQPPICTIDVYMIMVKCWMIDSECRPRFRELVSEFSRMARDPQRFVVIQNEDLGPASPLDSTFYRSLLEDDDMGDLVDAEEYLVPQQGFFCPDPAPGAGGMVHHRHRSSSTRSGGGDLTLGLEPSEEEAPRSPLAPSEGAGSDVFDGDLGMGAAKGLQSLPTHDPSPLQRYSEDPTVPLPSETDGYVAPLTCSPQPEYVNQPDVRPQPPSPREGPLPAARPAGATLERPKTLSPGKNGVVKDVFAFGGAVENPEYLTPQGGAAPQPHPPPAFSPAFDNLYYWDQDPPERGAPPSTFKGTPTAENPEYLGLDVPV

[3] = SK-BR-3 cell growth inhibitors, pilot screen, 24 h, human (AID 572;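 active = viability at or below 10% of carrier control in both of two separate runs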;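 also: compound exposure lasted between 18 and 24 h rather than exactly 24 h; 100% = carrier-treated control wells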); details: SK-BR-3 viability, CellTiter-Glo luminescence, at 10 µM, stronger effect = lower value
[4] = HUVEC growth inhibition – cell-based, human, primary screen (AID 575;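 active = viability at or below 30% in both replicate assays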;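 also: 100% = median of untreated cell wells with 0.1% DMSO on each plate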); details: HUVEC proliferation, CellTiter-Glo luminescence, 72 h; at 10 µM; stronger effect = lower value
Method in brief: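 System – primary HUVEC, no more than 12 passages · Medium – Low-serum (2% FBS) EBM, supplemented · Times – 72 h exposure, 37 °C, 5% CO2, 30 min RT equilibration · Measured by – luminescent ATP assay · Read-out – % viability relative to median vehicle-well signal on each plate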

[5] = growth inhibitors of H69AR lung tumor, primary screen, human, duplicate replicates (AID 580); details: H69AR lung tumor cells viability, ATP luminescence, 72 h; at 10 µM; stronger effect = lower value;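 also: 100% = mean luminescence of untreated wells and 0% = no signal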
[6] = reversal of MRP1-mediated doxorubicin resistance, pilot screen, H69AR cells, doxorubicin co-treatment (AID 601;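 active = viability loss from added drug above about 55%, and viability with drug at most 40%, in both replicates, limit read from the data, passing the limit was not always enough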); details: CellTiter-Glo, 72 h, at 10 µM; for differential viability (reversal): stronger effect = higher value
[7] = 384-well plate pilot, post-Golgi transport modulator project, inhibition of yeast transport mutant growth (AID 636; in the data active = inhibition above about 31%); details: absorbance 615 nm, about 18 h, stronger effect = higher value
[8] = growth suppression of yeast trafficking mutant, preliminary HTS, modulators of trafficking downstream of Golgi apparatus project, 1536-format plate, OD 615 nm (AID 637; in the data active = inhibition above about 30%); details: yeast transport mutant growth, absorbance 615 nm, 18 h; stronger effect = higher value
[9] = H69AR cells + 2 uM doxorubicin, measured here: viability with 2 uM doxorubicin, stronger effect = lower value
[10] = H69AR cells, compound alone cytotoxicity

Row | Compound | viability [1] | Her2 level [2] | viability [3] | viability [4] | viability [5] | differential viability (reversal) ([6]; H69AR cells + 2 uM doxorubicin) | viability [6, 9] | viability [6, 10] | inhibition [7] | inhibition [8]
1 | Cc1cc(NC(=O)CSc2ccc(Cl)cc2)no1 | 88.5% | 114% (inactive) | 88.5% (inactive) | 91.3% (inactive) | 61% (inactive) | -10.7% (inactive) | 71.7% | 61% | -0.66% (inactive) | 22.3% (inactive)
2 | Cc1nn(Cc2ccc(C(=O)NC3CCCCC3)o2)c(C)c1Br | 94.5% | 90% (inactive) | 94.5% (inactive) | 86.9% (inactive) | 92.9% (inactive) | -5.8% (inactive) | 98.7% | 92.9% | -3.29% (inactive) | -5.17% (inactive)
3 | COc1ccc2c(c1)OC(O)(C(F)F)CC2=O (stereo not given) | 116% | 107% (inactive) | 116% (inactive) | 102% (inactive) | 93.5% (inactive) | 2.35% (inactive) | 91.2% | 93.5% | -1.04% (inactive) | -2% (inactive)
4 | O=C(Cn1cnc2c(oc3ccccc32)c1=O)N1CCN(c2ccccc2)CC1 | 95% | 91.5% (inactive) | 95% (inactive) | 91.6% (inactive) | 84.9% (inactive) | -2.86% (inactive) | 87.7% | 84.9% | -0.66% (inactive) | 3.65% (inactive)
5 | CCN1CCN(C(=O)c2ccc3c(=O)n(CCC4=CCCCC4)c(=O)[nH]c3c2)CC1 | 91% | 114% (inactive) | 91% (inactive) | 78.1% (inactive) | 84.7% (inactive) | 16.7% (inactive) | 67.9% | 84.7% | -8.29% (inactive) | -0.55% (inactive)
6 | Cc1noc(C)c1CSc1nc2cc(S(=O)(=O)N3CCOCC3)ccc2o1 | 98.5% | 93% (inactive) | 98.5% (inactive) | 96.7% (inactive) | 83.6% (inactive) | -0.29% (inactive) | 83.9% | 83.6% | -5.48% (inactive) | 5.56% (inactive)
7 | COc1ccc2c(c1)[nH]c1c(=O)n(CC3CCCO3)cnc12 (stereo not given) | 86% | 94% (inactive) | 86% (inactive) | 97.2% (inactive) | 90.5% (inactive) | -4.4% (inactive) | 94.9% | 90.5% | -3.42% (inactive) | -6.39% (inactive)
8 | CCN(C(=O)CCc1nc(-c2ccccc2F)no1)c1cc(OC)ccc1OC | 87.5% | 130% (inactive) | 87.5% (inactive) | 68.1% (inactive) | 92.4% (inactive) | -2.4% (inactive) | 94.8% | 92.4% | 1.71% (inactive) | 0.33% (inactive)
9 | O=C(NCCCN1CCCC1=O)c1ccc2c(c1)NC(=O)C(N1CCOCC1)S2 (stereo not given) | 143% | 94.5% (inactive) | 143% (inactive) | 115% (inactive) | 89.5% (inactive) | 6.1% (inactive) | 83.3% | 89.5% | -6.4% (inactive) | 0.82% (inactive)
10 | c1cc(-c2nc3ccccc3o2)nc(-c2nc3ccccc3o2)c1 | 122% | 94.5% (inactive) | 122% (inactive) | 90.9% (inactive) | 87.6% (inactive) | 7.43% (inactive) | 80.2% | 87.6% | -4.21% (inactive) | 1.83% (inactive)
11 | COc1cc(CN2CCN(C(=O)CC(C)C)CC2)cc(OC)c1O | 114% | 93.5% (inactive) | 114% (inactive) | 103% (inactive) | 102% (inactive) | 5.74% (inactive) | 96.8% | 102% | -1.04% (inactive) | -4.6% (inactive)
12 | Cc1sc2nc(CN3CCN(S(=O)(=O)c4cccc5nonc45)CC3)[nH]c(=O)c2c1C | 102% | 93.5% (inactive) | 102% (inactive) | 66.4% (inactive) | 87.9% (inactive) | 9.52% (inactive) | 78.4% | 87.9% | -6.05% (inactive) | 0.5% (inactive)
13 | O=C(CSc1nnc(Cn2nnc(-c3ccccc3)n2)n1-c1ccccc1)Nc1ccc(F)cc1 | 91% | 82% (inactive) | 91% (inactive) | 64.1% (inactive) | 75.7% (inactive) | 3.96% (inactive) | 71.8% | 75.7% | -1.45% (inactive) | 13.4% (inactive)
14 | CC1CCN(C(=O)C2CCN(S(=O)(=O)c3cnc[nH]3)CC2)CC1 | 98% | 93% (inactive) | 98% (inactive) | 96.5% (inactive) | 103% (inactive) | 7.72% (inactive) | 95.3% | 103% | -4.61% (inactive) | 3.87% (inactive)
15 | CCOC(=O)Nc1ccc2c(c1)N(C(=O)CN(CC)CC)c1ccccc1C=C2 | 87.5% | 93% (inactive) | 87.5% (inactive) | 97.3% (inactive) | 91.4% (inactive) | 8.63% (inactive) | 82.8% | 91.4% | -4.61% (inactive) | 5.9% (inactive)
16 | O=C(c1cnn2c(C(F)(F)F)cc(-c3ccco3)nc12)N1CCc2ccccc2C1 | 76% | 112% (inactive) | 76% (inactive) | 69.9% (inactive) | 89.6% (inactive) | 3.92% (inactive) | 85.7% | 89.6% | -1.33% (inactive) | -9.37% (inactive)
17 | COc1ccc(C(=O)Nc2ccc(S(=O)(=O)NC(C)=O)cc2)cc1 | 120% | 100% (inactive) | 120% (inactive) | 96.5% (inactive) | 93.1% (inactive) | -5.71% (inactive) | 98.8% | 93.1% | -4.13% (inactive) | -2.26% (inactive)
18 | CCOC(=O)c1c(N)sn(-c2ccccc2)c1=S | 87% | 108% (inactive) | 87% (inactive) | 101% (inactive) | 85.3% (inactive) | -5.28% (inactive) | 90.6% | 85.3% | -0.9% (inactive) | 2.17% (inactive)
19 | O=C(COC(=O)c1ccccc1O)Nc1ccc(OC(F)F)cc1 | 78% | 123% (inactive) | 78% (inactive) | 93.7% (inactive) | 93.2% (inactive) | 2.67% (inactive) | 90.5% | 93.2% | 5.14% (inactive) | 32.4% (active)
20 | Cn1c(=O)c2c(nc(SCC(=O)O)n2Cc2cccc(C(F)(F)F)c2)n(C)c1=O | 97.5% | 84% (inactive) | 97.5% (inactive) | 94.7% (inactive) | 95.6% (inactive) | 5.41% (inactive) | 90.2% | 95.6% | -4.67% (inactive) | 0.81% (inactive)
21 | O=C1c2oc3ccccc3c(=O)c2C(c2ccccn2)N1Cc1ccccc1 (stereo not given) | 91.5% | 110% (inactive) | 91.5% (inactive) | 95.6% (inactive) | 104% (inactive) | 9.52% (inactive) | 94.7% | 104% | 1.07% (inactive) | -8.87% (inactive)
22 | Cn1c(=O)c2c(nc(Oc3ccc4c(c3)OCO4)n2Cc2ccc(F)cc2)n(C)c1=O | 79.5% | 74.5% (inactive) | 79.5% (inactive) | 72.1% (inactive) | 74.7% (inactive) | -8.34% (inactive) | 83% | 74.7% | -2.84% (inactive) | 3.49% (inactive)
23 | COc1cccc(-c2nnc3sc(-c4ccc(C)cc4)nn23)c1 | 103% | 81% (inactive) | 103% (inactive) | 57% (inactive) | 17.3% (active) | -61.5% (inactive) | 78.8% | 17.3% | -5.92% (inactive) | -4.03% (inactive)
24 | COc1ccccc1-c1cn[nH]c(=S)n1 | 101% | 108% (inactive) | 101% (inactive) | 100% (inactive) | 96.1% (inactive) | 3.25% (inactive) | 92.9% | 96.1% | 1.07% (inactive) | -8.06% (inactive)
25 | Cc1cc(NC(=O)CSc2ccc3nnc(-c4cccc(F)c4)n3n2)no1 | 108% | 102% (inactive) | 108% (inactive) | 103% (inactive) | 94.6% (inactive) | 8.17% (inactive) | 86.4% | 94.6% | -4.19% (inactive) | -4.17% (inactive)
26 | COc1cccc(-c2noc(-c3cccs3)n2)c1 | 96.5% | 87% (inactive) | 96.5% (inactive) | 75.1% (inactive) | 81.5% (inactive) | -29.2% (inactive) | 111% | 81.5% | 2.08% (inactive) | -4.29% (inactive)
27 | CSCCC(NC(=O)c1ccco1)C(=O)OC(C)C(=O)NC(=O)NC1CCCCC1 (stereo not given) | 88% | 99% (inactive) | 88% (inactive) | 96.1% (inactive) | 111% (inactive) | 16.1% (inactive) | 95% | 111% | -3.9% (inactive) | 8.52% (inactive)
28 | CCCCn1c(SCC(=O)c2ccc3c(c2)OCCO3)nnc1-c1ccco1 | 94.5% | 104% (inactive) | 94.5% (inactive) | 81.8% (inactive) | 95% (inactive) | 1.53% (inactive) | 93.4% | 95% | 1.73% (inactive) | 16.1% (inactive)
